According to PMC4936951 (Molecular pharmaceutics, 2016):
“And” between values parts separate entries of the source, which are not always exact repeats. Equal values may be shown once. Read-outs that look alike come from different tables or passages of the source.

How the values were obtained:
HCT 116/δOR cells = assay type: cell-based, human
How it was run: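 HCT 116/δOR cells (DMEM/F12, 10% calf serum, 1% pen/strep) on glass-bottom dishes, PBS-rinsed, exposed to 2.5 nM agent in Fluorobrite DMEM at 37°C, 5% CO2. Imaged every 30 s for 15 min; then rinsed and imaged in fresh medium, 4 fields every 10 min to 24 h (40× oil, Cy5, 1.5 s). Per-cell ROI intensity×area gave cytoplasm and membrane (total minus cytoplasm) fluorescence; 11–25 cells/day, three days.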

[1] = test system: δOR+ (HCT 116/δOR) and δOR− (HCT 116) tumor xenografts; test: Dose determination by in vivo fluorescence imaging of bilateral tumor xenografts; set-up: species or system nu/nu mice; conditions: 50 nmol/kg i.v., 24 h post-administration
How it was run: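 Female nu/nu mice received 8×10^6 cells, HCT 116 in the left flank and HCT 116/δOR in the right, and were imaged after 1 week. Dose given by tail-vein i.v. injection. Animals imaged immediately to confirm injection, then at 24 h, on an IVIS 200. Agent stored in dark aliquots at −80°C; animals kept in a dark chamber. Autofluorescence ratio taken from radiance in identical ROIs on background-subtracted Cy5 and autofluorescence images.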

[2] = test system: δOR+ (HCT 116/δOR) and δOR− (HCT 116) tumor xenografts; assay type: in vivo, athymic nude female mice; conditions: for Rate of uptake, Slope × 10^7 / Rate of clearance, Slope × 10^7: linear regression, n=5
How it was run: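 Athymic nude female mice carried bilateral xenografts of 8×10^6 HCT 116 (left) and HCT 116/δOR (right) cells, grown to mean 500 mm3 by caliper (length×width²/2). Single i.v. dose of 4.5 nmol/kg. IVIS 200 Cy5 imaging at 3, 9, 15, 30, 45 min and 1.5, 3, 6, 12, 18, 24, 48, 72, 96, 168 h. Readout after background subtraction and pre-injection autofluorescence correction: ROI mean surface radiance in efficiency units.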

[3] = test system: tumors and organs (spleen, pancreas, liver, kidneys, GI tract, heart, lungs); test: Ex vivo biodistribution by fluorescence imaging of excised tumors and organs; assay type: in vivo, mice; conditions: 4.5 nmol/kg
How it was run: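 Separate group of bilateral HCT 116 / HCT 116/δOR xenograft mice given 4.5 nmol/kg. At 0, 7.5 min, 15 min, 45 min, 3 h, 6 h, 24 h and 48 h: imaged in vivo, then euthanized. Tumors, spleen, pancreas, liver, kidneys, GI tract, heart and lungs excised and fluorescence-imaged ex vivo. Animals kept in low light after dosing.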

[4] = test system: HCT 116/δOR (positive) and HCT 116/RFP (negative) DWC tumors; test: Intravital confocal microscopy in dorsal skinfold window chamber; assay type: in vivo, mouse
How it was run: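 Dorsal skinfold window chamber mice carrying HCT 116/δOR or HCT 116/RFP tumors received 45 nmol/kg via tail vein. Confocal imaging with 25× lens, 3570 pixels/min: continuous for 30 min, including 1, 1.5, 2 and 5 min frames, then further time points up to 24 h. Mean intensity ROIs placed in the vessel interior, in adjacent tumor tissue, and over tumor across time.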

δ-opioid receptor = conditions: read-out: Ki (binding affinity); δ-opioid receptor antagonist; cited from earlier work
[5] = 45 nmol/kg via tail vein, δOR negative tumor vessel

Substance: Dmt-Tic-Lys(Cy5)-OH [Dmt-Tic-Cy5]
- maximum ratio of fluorescence inside (cytoplasm)/outside (cell membrane) (HCT 116/δOR cells; 2.5 nM): 1.69
- time to observed cell-surface labeling after addition of ligand (HCT 116/δOR cells; 2.5 nM): ~ 2 min and 2 min
- period of gradual tumor cell internalization (HCT 116/δOR cells; after addition of agent): 6 h and ~ 7 h and 7 h
- fold of enhancement (FOE) δOR+ tumor relative to δOR− tumor [1]: 5 fold
- time of clearance from δOR− tumor (nearly pre-injection levels) ([2]; 4.5 nmol/kg i.v.): ≤ 6 h
- time of maximum fluorescence in δOR− tumor ([2]; 4.5 nmol/kg i.v.): 15 min
- time of maximum fluorescence signal in δOR+ tumor ([2]; 4.5 nmol/kg i.v.): 3 h
- time of systemic clearance ([2]; 4.5 nmol/kg i.v., based on clearance from negative tumor): ≤ 6 h
- enhancement in positive tumor relative to negative tumor ([2]; 4.5 nmol/kg, from 30 min to 96 h post-administration): > 3 fold
- Mean FOE (+ tumor/− tumor) ([2]; 4.5 nmol/kg, time 0.15 h): 2.7
- Mean FOE (+ tumor/− tumor) ([2]; 4.5 nmol/kg, time 0.25 h): 2.7
- Mean FOE (+ tumor/− tumor) ([2]; 4.5 nmol/kg, time 0.50 h): 3.2
- Mean FOE (+ tumor/− tumor) ([2]; 4.5 nmol/kg, time 0.75 h): 4.5
- Mean FOE (+ tumor/− tumor) ([2]; 4.5 nmol/kg, time 1 h): 6.5
- Mean FOE (+ tumor/− tumor) ([2]; 4.5 nmol/kg, time 3 h): 9.7
- Mean FOE (+ tumor/− tumor) ([2]; 4.5 nmol/kg, time 6 h): 17.5
- Mean FOE (+ tumor/− tumor) ([2]; 4.5 nmol/kg, time 12 h): 13.5
- Mean FOE (+ tumor/− tumor) ([2]; 4.5 nmol/kg, time 18 h): 26.7
- Mean FOE (+ tumor/− tumor) ([2]; 4.5 nmol/kg, time 24 h): 20.6
- Mean FOE (+ tumor/− tumor) ([2]; 4.5 nmol/kg, time 48 h): 8.9
- Mean FOE (+ tumor/− tumor) ([2]; 4.5 nmol/kg, time 72 h): 10.8
- Mean FOE (+ tumor/− tumor) ([2]; 4.5 nmol/kg, time 96 h): 5.6
- Mean FOE (+ tumor/− tumor) ([2]; 4.5 nmol/kg, time 168 h): 1.8
- ratio of enhancement in target positive tumors ([2]; maintained from 6 h to 24 h post-administration): approximately 20 fold
- Rate of uptake, Slope × 10^7 ([2]; δOR+ tumor, 0 to 0.75 h): 264 Efficiency/h
- Rate of clearance, Slope × 10^7 ([2]; δOR+ tumor, 3 to 96 h): −1.45 Efficiency/h
- Rate of uptake, Slope × 10^7 ([2]; δOR− tumor, 0 to 0.25 h): 211 Efficiency/h
- Rate of clearance, Slope × 10^7 ([2]; δOR− tumor, 0.25 to 24 h): −14.6 Efficiency/h
- fluorescence signal in heart, lungs, GI tract, spleen and pancreas (ex vivo) [3]: minimal to no fluorescence signal
- time of decrease to pre-injection levels in kidney and liver (ex vivo) ([3]; n=5): ≤ 24 h
- time of highest fluorescence signal in kidney and liver (ex vivo) ([3]; n=5): 15 min
- time of clearance from tumor vasculature [4, 5]: ≤ 2 min
- time to peak intensity in tumor vasculature [4, 5]: ≤ 1 min
- time of highest fluorescence intensity in negative tumor (intravital) ([4]; 45 nmol/kg, HCT 116/RFP DWC tumor): 10 min
- time of highest fluorescence intensity in positive tumor (intravital) ([4]; 45 nmol/kg, HCT 116/δOR DWC tumor): 30 min
- time of clearance of fluorescence from negative tumor (intravital) ([4]; 45 nmol/kg, positive tumor still strong signal): ≤ 24 h
- Ki (δ-opioid receptor): 3 nM
